ChEMBL document CHEMBL3392987, “Novel synthetic coumarins that targets NF-κB in Hepatocellular carcinoma” (Bioorg Med Chem Lett, 2015)
pIC50: −log10 of the molar value. The source made the active and inactive calls. No cut-off for these calls is given here.

Columns and labels:
HepG2 [1] = experiment: Cytotoxicity against human HepG2 cells after 24 to 72 hrs by MTT assay; assay type: functional, cell-based
Method in brief: (§1)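 HepG2 cells plated in triplicate and treated with a range of compound concentrations. MTT assay run after 24, 48 and 72 h. Data given as mean ± SD of triplicates, with p <0.05 flagged.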

HepG2 [2] = experiment: Antiinvasive activity in CXCL12-induced human HepG2 cells at 50 uM after 8 hrs by in vitro migration assay
[3] = molecular target: T1, Nuclear factor NF-kappa-B complex (Homo sapiens) (UniProt Q00653+P19838+Q04206); experiment: Inhibition of NF-kappaB in human HepG2 cell extract assessed as reduction in C-Myc expression at 50 uM after 12 to 48 hrs by Western blotting; assay type: cell-based
Method in brief: (§2)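 HepG2 cells treated with 50 µM compound over a time course. Whole-cell extract (30 µg protein) resolved on 10% SDS–PAGE; membrane cut by molecular weight and probed for cyclin D1, Bcl-2, survivin or C-Myc. Blots stripped and reprobed for β-actin as loading control. Representative of two independent experiments.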

[4] = Cytotoxicity against human LO2 cells at 50 uM after 72 hrs by MTT assay; assay type: cell-based; conditions: l02, 72 h
[5] = molecular target: T1, Nuclear factor NF-kappa-B complex (Homo sapiens); experiment: Inhibition of NF-kappaB in human HepG2 cell extract assessed as reduction in Bcl-2 expression at 50 uM after 12 to 48 hrs by Western blotting; assay type: cell-based; method in brief: as §2
[6] = molecular target: T1, Nuclear factor NF-kappa-B complex (Homo sapiens); experiment: Inhibition of NF-kappaB in human HepG2 cell extract assessed as reduction in cyclin D1 expression at 50 uM after 12 to 48 hrs by Western blotting; assay type: cell-based; method in brief: as §2
HepG2 [7] = experiment: Induction of apoptosis in human HepG2 cells assessed as PARP cleavage after 12 to 48 hrs by MTT assay; assay type: functional, cell-based; conditions: in the assay text read “by Western blotting” for “by MTT assay”
Method in brief: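 HepG2 cells treated with compound over a time course. Whole-cell extract (30 µg protein) resolved on 10% SDS–PAGE; membrane cut by molecular weight, probed for PARP, then probed for β-actin on the same blots as loading control.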

HepG2 [8] = experiment: Antiinvasive activity in CXCL12-induced human HepG2 cells at 50 uM after 8 hrs by matrigel invasion assay
[9] = molecular target: T1, Nuclear factor NF-kappa-B complex (Homo sapiens); experiment: Inhibition of NF-kappaB in human HepG2 cell extract assessed as reduction in MMP12 expression at indicated concentrations by Western blotting
[10] = molecular target: T1, Nuclear factor NF-kappa-B complex (Homo sapiens); experiment: Inhibition of NF-kappaB DNA binding activity in human HepG2 cell nuclear extract at 50 uM by ELISA-based DNA binding assay; assay type: protein-complex assay; conditions: TDE = time-dependent effect
Method in brief: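 HepG2 cells treated with 50 µM compound over a time course, then nuclear extracts prepared. Extract protein (5 µg) tested in an ELISA-based TransAM NF-κB DNA-binding kit. Representative of two independent experiments.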

HepG2 [11] = experiment: Cytotoxicity against human HepG2 cells at 5 to 15 uM by MTT assay; assay type: functional, cell-based; conditions: TDE = time-dependent effect; method in brief: as §1
[12] = molecular target: T1, Nuclear factor NF-kappa-B complex (Homo sapiens); experiment: Inhibition of NF-kappaB in human HepG2 cell extract assessed as reduction in survivin expression at 50 uM after 12 to 48 hrs by Western blotting; assay type: cell-based; method in brief: as §2
PLC-PRF-5 = experiment: Cytotoxicity against human PLC/PRF/5 cells by MTT assay; assay type: functional, cell-based
Huh-7 = experiment: Cytotoxicity against human HuH7 cells by MTT assay; assay type: functional, cell-based

T1 sequence (P19838 whole entry, looked up): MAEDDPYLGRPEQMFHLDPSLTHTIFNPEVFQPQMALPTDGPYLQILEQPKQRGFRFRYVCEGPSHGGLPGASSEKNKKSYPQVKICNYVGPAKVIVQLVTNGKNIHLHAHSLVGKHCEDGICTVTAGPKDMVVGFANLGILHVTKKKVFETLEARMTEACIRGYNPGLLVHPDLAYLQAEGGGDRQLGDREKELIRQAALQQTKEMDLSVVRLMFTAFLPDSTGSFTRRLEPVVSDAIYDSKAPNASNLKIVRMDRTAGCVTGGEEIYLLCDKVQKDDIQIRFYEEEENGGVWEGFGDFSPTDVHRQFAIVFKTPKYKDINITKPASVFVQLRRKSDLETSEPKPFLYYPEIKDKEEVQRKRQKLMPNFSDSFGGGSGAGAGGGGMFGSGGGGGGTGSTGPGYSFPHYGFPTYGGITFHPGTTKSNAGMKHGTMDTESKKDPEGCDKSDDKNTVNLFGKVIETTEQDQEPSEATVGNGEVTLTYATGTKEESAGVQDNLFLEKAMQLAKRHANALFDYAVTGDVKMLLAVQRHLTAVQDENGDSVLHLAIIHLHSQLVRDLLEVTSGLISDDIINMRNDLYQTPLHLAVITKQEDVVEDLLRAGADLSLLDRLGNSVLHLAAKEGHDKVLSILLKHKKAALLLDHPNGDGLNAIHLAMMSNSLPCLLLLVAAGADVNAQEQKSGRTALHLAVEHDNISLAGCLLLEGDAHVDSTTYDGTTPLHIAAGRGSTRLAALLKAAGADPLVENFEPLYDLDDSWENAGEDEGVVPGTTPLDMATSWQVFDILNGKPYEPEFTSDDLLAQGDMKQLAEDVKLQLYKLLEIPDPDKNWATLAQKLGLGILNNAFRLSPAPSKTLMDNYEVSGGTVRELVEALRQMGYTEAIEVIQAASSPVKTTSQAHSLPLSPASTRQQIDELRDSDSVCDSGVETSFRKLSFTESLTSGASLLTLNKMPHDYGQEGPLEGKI
T1 sequence (Q00653 whole entry, looked up): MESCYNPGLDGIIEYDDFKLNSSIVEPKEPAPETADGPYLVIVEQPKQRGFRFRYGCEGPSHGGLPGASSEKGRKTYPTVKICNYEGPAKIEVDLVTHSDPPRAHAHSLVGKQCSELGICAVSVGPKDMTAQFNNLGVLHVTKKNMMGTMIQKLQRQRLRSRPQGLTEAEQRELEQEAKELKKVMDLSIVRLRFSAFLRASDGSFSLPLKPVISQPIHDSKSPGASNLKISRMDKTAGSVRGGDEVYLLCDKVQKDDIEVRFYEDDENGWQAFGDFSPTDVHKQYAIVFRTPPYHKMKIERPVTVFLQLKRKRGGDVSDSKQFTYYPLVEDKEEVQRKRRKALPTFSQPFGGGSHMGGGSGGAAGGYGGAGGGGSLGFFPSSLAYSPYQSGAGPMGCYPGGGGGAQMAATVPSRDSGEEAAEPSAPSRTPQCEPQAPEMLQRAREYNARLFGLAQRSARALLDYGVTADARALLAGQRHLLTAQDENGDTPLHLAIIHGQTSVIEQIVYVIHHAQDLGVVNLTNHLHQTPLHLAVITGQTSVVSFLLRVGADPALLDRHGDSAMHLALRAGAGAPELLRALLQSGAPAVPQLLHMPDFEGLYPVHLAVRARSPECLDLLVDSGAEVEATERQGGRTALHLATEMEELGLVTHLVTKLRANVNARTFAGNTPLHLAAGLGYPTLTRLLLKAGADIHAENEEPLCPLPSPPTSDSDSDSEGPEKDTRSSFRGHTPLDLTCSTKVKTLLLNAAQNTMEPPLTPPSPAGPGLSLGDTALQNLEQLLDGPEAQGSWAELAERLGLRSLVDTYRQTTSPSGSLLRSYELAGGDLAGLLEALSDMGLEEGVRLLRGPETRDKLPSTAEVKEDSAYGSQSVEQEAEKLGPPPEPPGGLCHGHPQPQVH
T1 sequence (Q04206 whole entry, looked up): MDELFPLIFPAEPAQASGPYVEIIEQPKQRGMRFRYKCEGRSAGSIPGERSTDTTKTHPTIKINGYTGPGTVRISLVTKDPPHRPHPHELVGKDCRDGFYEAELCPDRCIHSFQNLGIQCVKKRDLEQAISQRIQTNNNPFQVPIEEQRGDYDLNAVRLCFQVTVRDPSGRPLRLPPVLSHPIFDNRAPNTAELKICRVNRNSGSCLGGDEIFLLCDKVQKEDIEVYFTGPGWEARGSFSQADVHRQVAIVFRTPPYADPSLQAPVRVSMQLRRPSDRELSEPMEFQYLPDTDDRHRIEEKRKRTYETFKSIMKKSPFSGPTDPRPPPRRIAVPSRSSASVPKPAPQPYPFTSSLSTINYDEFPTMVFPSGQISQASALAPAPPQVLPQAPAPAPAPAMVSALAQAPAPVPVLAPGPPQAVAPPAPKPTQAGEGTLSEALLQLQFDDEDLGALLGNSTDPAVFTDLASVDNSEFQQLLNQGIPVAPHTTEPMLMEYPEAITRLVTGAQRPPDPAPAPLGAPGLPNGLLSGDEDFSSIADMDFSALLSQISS

Work on COc1ccc2c(CSC(=S)N3CCCC3)cc(=O)oc2c1 yielded a pIC50 (HepG2 [1]) of 4.21.

Work on CCOC(=O)Nc1ccc2c(CSC(=S)N(C)C)cc(=O)oc2c1 yielded a pIC50 (HepG2 [1]) of 4.18.

For O=c1cc(CSC(=S)N2CCCC2)c2ccc(F)cc2o1, the pIC50 (HepG2 [1]) was 4.20.

In the case of COC(=O)Nc1ccc2c(CSC(=S)N(C)C)cc(=O)oc2c1, the pIC50 (HepG2 [1]) was 4.21.

For O=c1cc(CSC(=S)N2CCCC2)c2ccc(Cl)cc2o1, the pIC50 (HepG2 [1]) was 4.22.

Cc1cc(C)c2c(CSC(=S)N(C)C)cc(=O)oc2c1 showed a pIC50 (HepG2 [1]) of 4.20.

In the case of CN(C)C(=S)SCc1cc(=O)oc2ccc(F)cc12, the pIC50 (HepG2 [1]) was 4.23.

With CCOC(=O)Nc1ccc2c(CSC(=S)N3CCCC3)cc(=O)oc2c1 the Activity (HepG2 [2]) was “Active”, the Activity [3] was “Active” and the Activity [4] was “Non-toxic”. The Activity [5] was “Active”, the Activity [6] was “Active” and the Activity (HepG2 [7]) was “Active”. The Activity (HepG2 [8]) was “Active”, the Activity [9] was “Active” and the Activity [10] was “tde”. The Activity (HepG2 [11]) was “tde”, the Activity [12] was “Active” and the Activity (PLC-PRF-5) was “Dose-dependent effect”. The Activity (HepG2 [1]) was “Dose-dependent effect”, the pIC50 (HepG2 [1]) was 4.83 and the Activity (Huh-7) was “Dose-dependent effect”.

O=c1cc(CSC(=S)N2CCCC2)c2ccc3ccccc3c2o1 gave a pIC50 (HepG2 [1]) of 4.21.

In the case of CN(C)C(=S)SCc1cc(=O)oc2c1ccc1ccccc12, the pIC50 (HepG2 [1]) was 4.19.

With Cc1ccc2oc(=O)cc(CSC(=S)N(C)C)c2c1 the pIC50 (HepG2 [1]) was 4.18.

Compound O=c1cc(CSC(=S)N2CCCC2)c2cc(F)ccc2o1 has a pIC50 (HepG2 [1]) of 4.18.

For COc1ccc2oc(=O)cc(CSC(=S)N3CCCC3)c2c1, the pIC50 (HepG2 [1]) was 4.27.

COc1ccc2oc(=O)cc(CSC(=S)N(C)C)c2c1 gave a pIC50 (HepG2 [1]) of 4.22.
